Assay results: ChEMBL document CHEMBL4480463, “Quassinoids from Picrasma quassioides and Their Neuroprotective Effects” (2019)
Calls of active or inactive are those of the source. No cut-off for these calls is given here.

Tests used:
SH-SY5Y [1] = experiment: Neuroprotective activity against H2O2-induced cytotoxicity in human SH-SY5Y cells at 25 to 100 uM preincubated for 1 hr followed by H2O2-stimulation and measured after 4 hrs by MTT assay; type: functional, cell-based
Method in brief: (§1)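 SH-SY5Y cells preincubated with compound (25, 50 or 100 μM) for 1 h, then exposed to 300 μM H2O2 for 4 h. Viability read by MTT assay. Trolox served as positive control.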

SH-SY5Y [2] = experiment: Inhibition of H2O2-induced apoptosis in human SH-SY5Y cells assessed as necrotic cells at 25 uM preincubated for 1 hr followed by H2O2-stimulation and measured after 4 hrs by Annexin V-FITC/propidium iodide staining-based flow cytometric analysis (reference value: 22.2%); type: functional; set-up: scale not given: the % may be the effect or the level left
SH-SY5Y [3] = experiment: Inhibition of H2O2-induced apoptosis in human SH-SY5Y cells assessed as viable cells at 25 uM preincubated for 1 hr followed by H2O2-stimulation and measured after 4 hrs by Annexin V-FITC/propidium iodide staining-based flow cytometric analysis (reference value: 50.7%); type: functional; details: read-out: Activity
SH-SY5Y [4] = experiment: Neuroprotective activity against H2O2-induced cytotoxicity in human SH-SY5Y cells at 25 uM preincubated for 1 hr followed by H2O2-stimulation and measured after 4 hrs by MTT assay; type: functional, cell-based; method in brief: as §1
SH-SY5Y [5] = experiment: Inhibition of H2O2-induced apoptosis in human SH-SY5Y cells assessed as early apoptotic cells at 25 uM preincubated for 1 hr followed by H2O2-stimulation and measured after 4 hrs by Annexin V-FITC/propidium iodide staining-based flow cytometric analysis (reference value: 2.25%); type: functional; set-up: scale not given: the % may be the effect or the level left
SH-SY5Y [6] = experiment: Inhibition of H2O2-induced apoptosis in human SH-SY5Y cells assessed as late apoptotic cells at 25 uM preincubated for 1 hr followed by H2O2-stimulation and measured after 4 hrs by Annexin V-FITC/propidium iodide staining-based flow cytometric analysis (reference value: 24.9%); type: functional; set-up: scale not given: the % may be the effect or the level left
SH-SY5Y [7] = experiment: Inhibition of H2O2-induced apoptosis in human SH-SY5Y cells assessed as decrease in caspase-3 activity at 25 uM; type: functional, cell-based
Method in brief: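 SH-SY5Y cells exposed to H2O2 with or without test compound; caspase-3 activity in the cells quantified with a commercial caspase-3 activity assay kit; data given as means ± SDs.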

## COC1=C[C@@H](C)[C@@H]2C[C@H]3OC(=O)C=C4[C@@H](C)[C@@H]5OCO[C@H]5[C@@H]([C@]43C)[C@@]2(C)C1=O
SH-SY5Y [1]
  Activity: inactive

## COC1=C[C@@H](C)[C@@H]2C[C@H]3OC(=O)C[C@@]4(O)C(C)=C(OC)C(=O)[C@H]([C@@]2(C)C1=O)[C@@]34C
SH-SY5Y [2]
  Activity: 11.3%
SH-SY5Y [3]
  viability at 25 µM: 72.1%
SH-SY5Y [4]
  Activity: Active
SH-SY5Y [5]
  Activity: 3.18%
SH-SY5Y [6]
  Activity: 13.4%

## COC1=C[C@@H](C)[C@@H]2C[C@H]3OC(=O)C[C@H]4[C@](C)(O)[C@@H](O)C(=O)[C@H]([C@@]2(C)C1=O)[C@@]34C
SH-SY5Y [1]
  Activity: inactive

## COC1=C[C@@H](C)[C@@H]2C[C@H]3OC(=O)C[C@H]4[C@@H](C)[C@H](OC)[C@@H](OC(=O)c5cc(OC)c6c(c5)OCO6)[C@H]([C@@]2(C)C1=O)[C@@]34C
SH-SY5Y [2]
  Activity: 7.89%
SH-SY5Y [3]
  viability at 25 µM: 79.8%
SH-SY5Y [4]
  Activity: Active
SH-SY5Y [7]
  Activity: Active
SH-SY5Y [5]
  Activity: 2.2%
SH-SY5Y [6]
  Activity: 10.1%

## COC1=C[C@@H](C)[C@@H]2C[C@H]3O[C@@H](O[C@@H]4O[C@H](CO)[C@@H](O)[C@H](O)[C@H]4O)C[C@H]4[C@@H](C)[C@H](OC)[C@@H](O)[C@H]([C@@]2(C)C1=O)[C@@]34C
SH-SY5Y [1]
  Activity: Active

## COC1=C[C@@H](C)[C@@H]2C[C@H]3O[C@@H](O[C@@H]4O[C@H](CO)[C@@H](O)[C@H](O)[C@H]4O)C[C@@H]4[C@@]3(C)[C@H]([C@H](O)C(=O)[C@@]4(C)O)[C@@]2(C)C1=O
SH-SY5Y [1]
  Activity: inactive

## COC1=C[C@@H](C)[C@@H]2C[C@H]3O[C@@H](O[C@@H]4O[C@H](CO)[C@@H](O)[C@H](O)[C@H]4O)C[C@H]4[C@](C)(O)[C@H](OC)[C@@H](O)[C@H]([C@@]2(C)C1=O)[C@@]34C
SH-SY5Y [1]
  Activity: Active

## COC1=C[C@@H](C)[C@@H]2C[C@H]3OC(=O)C[C@@]4(O)[C@@H](C)[C@H](OC)[C@@H](O)[C@H]([C@@]2(C)C1=O)[C@@]34C
SH-SY5Y [1]
  Activity: Active

## COC1=C[C@@H](C)[C@@H]2C[C@H]3O[C@@H](O[C@@H]4O[C@H](CO)[C@@H](O)[C@H](O)[C@H]4O)C[C@H]4C(C)=C(OC)C(=O)[C@H]([C@@]2(C)C1=O)[C@@]34C [PICRASINOSIDE B]
SH-SY5Y [2]
  Activity: 7.43%
SH-SY5Y [3]
  viability at 25 µM: 82.2%
SH-SY5Y [4]
  Activity: Active
SH-SY5Y [7]
  Activity: Active
SH-SY5Y [5]
  Activity: 1.86%
SH-SY5Y [6]
  Activity: 8.55%

## COC1=C[C@@H](C)[C@@H]2C[C@H]3OC(=O)C[C@H]4[C@@H](C)[C@@H](O)C(=O)[C@H]([C@@]2(C)C1=O)[C@@]34C
SH-SY5Y [1]
  Activity: inactive

## COC1=C[C@@H](C)[C@@H]2C[C@H]3OC(=O)C[C@H]4[C@](C)(O)[C@H](OC)[C@@H](O)[C@H]([C@@]2(C)C1=O)[C@@]34C
SH-SY5Y [1]
  Activity: Active

## COC1=C[C@@H](C)[C@@H]2C[C@H]3OC(=O)C[C@H]4C(C)=C(OC)C(=O)[C@H]([C@@]2(C)C1=O)[C@@]34C [QUASSIN]
SH-SY5Y [2]
  Activity: 10.7%
SH-SY5Y [3]
  viability at 25 µM: 73.1%
SH-SY5Y [4]
  Activity: Active
SH-SY5Y [5]
  Activity: 2.45%
SH-SY5Y [6]
  Activity: 13.7%

## COC1=C(C)[C@@H]2CC(=O)O[C@@H]3C[C@H]4[C@H](C)C[C@H](O)C(=O)[C@]4(C)[C@@H](C1=O)[C@@]32C
SH-SY5Y [1]
  Activity: Active

## COC1=C[C@@H](C)[C@@H]2C[C@H]3OC(=O)C[C@H]4C(CO)=C(OC)C(=O)[C@H]([C@@]2(C)C1=O)[C@@]34C
SH-SY5Y [2]
  Activity: 7.31%
SH-SY5Y [3]
  viability at 25 µM: 76.8%
SH-SY5Y [4]
  Activity: Active
SH-SY5Y [5]
  Activity: 2.96%
SH-SY5Y [6]
  Activity: 13%

## COC1=C[C@@H](C)[C@@H]2C[C@H]3OC(=O)C=C4C(C)=C(OC)C(=O)[C@@H]([C@]43C)[C@@]2(C)C1=O
SH-SY5Y [1]
  Activity: Active

## COC1=C[C@@H](C)[C@@H]2C[C@H]3OC(=O)C[C@H]4[C@@H](C)[C@H](O)C(=O)[C@H]([C@@]2(C)C1=O)[C@@]34C
SH-SY5Y [1]
  Activity: inactive

## COC1=C[C@@H](C)[C@@H]2C[C@H]3O[C@@H](O[C@@H]4O[C@H](CO)[C@@H](O)[C@H](O)[C@H]4O)C[C@@H]4[C@@]3(C)[C@H]([C@H](O)C(=O)[C@@]4(C)OC(C)=O)[C@@]2(C)C1=O
SH-SY5Y [1]
  Activity: inactive

## COC1=C[C@@H](C)[C@@H]2C[C@H]3OC(=O)C[C@H]4[C@](C)(O)[C@@H]5OCO[C@H]5[C@H]([C@@]2(C)C1=O)[C@@]34C
SH-SY5Y [1]
  Activity: Active

## COC1=C[C@@H](C)[C@@H]2C[C@H]3OC(=O)C[C@H]4[C@@H](C)[C@@H]5OCO[C@H]5[C@H]([C@@]2(C)C1=O)[C@@]34C
SH-SY5Y [1]
  Activity: Active
